Key:
[1] = target: T1, 72 kDa type IV collagenase (Homo sapiens, UniProt P08253); assay: Inhibition of MMP2 (unknown origin) using succinylated gelatin as substrate preincubated for 10 mins before substrate addition measured after 30 mins by spectrophotometry
In short: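 Purified MMP-2 (gelatinase A) and inhibitor in 50 mmol/L sodium borate pH 8.5, preincubated 10 min at 37 °C. Succinylated gelatin then added for 30 min at 37 °C, followed by 0.03% TNBS for 20 min; OD read at 450 nm. IC₅₀ as mean with SD of three experiments.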

[2] = target: Histone deacetylase; assay: Inhibition of HDAC in human HeLa nuclear extract using Boc-Lys (acetyl)-AMC as fluorogenic substrate after 30 mins by spectrophotometry; type: protein assay
[3] = target: T2, Aminopeptidase N (Sus scrofa, UniProt P15145); assay: Inhibition of pig kidney microsomal APN using L-Leu-p-nitroanilide as substrate preincubated for 5 mins before substrate addition measured after 30 mins by spectrophotometry
T2 sequence (P15145 whole entry): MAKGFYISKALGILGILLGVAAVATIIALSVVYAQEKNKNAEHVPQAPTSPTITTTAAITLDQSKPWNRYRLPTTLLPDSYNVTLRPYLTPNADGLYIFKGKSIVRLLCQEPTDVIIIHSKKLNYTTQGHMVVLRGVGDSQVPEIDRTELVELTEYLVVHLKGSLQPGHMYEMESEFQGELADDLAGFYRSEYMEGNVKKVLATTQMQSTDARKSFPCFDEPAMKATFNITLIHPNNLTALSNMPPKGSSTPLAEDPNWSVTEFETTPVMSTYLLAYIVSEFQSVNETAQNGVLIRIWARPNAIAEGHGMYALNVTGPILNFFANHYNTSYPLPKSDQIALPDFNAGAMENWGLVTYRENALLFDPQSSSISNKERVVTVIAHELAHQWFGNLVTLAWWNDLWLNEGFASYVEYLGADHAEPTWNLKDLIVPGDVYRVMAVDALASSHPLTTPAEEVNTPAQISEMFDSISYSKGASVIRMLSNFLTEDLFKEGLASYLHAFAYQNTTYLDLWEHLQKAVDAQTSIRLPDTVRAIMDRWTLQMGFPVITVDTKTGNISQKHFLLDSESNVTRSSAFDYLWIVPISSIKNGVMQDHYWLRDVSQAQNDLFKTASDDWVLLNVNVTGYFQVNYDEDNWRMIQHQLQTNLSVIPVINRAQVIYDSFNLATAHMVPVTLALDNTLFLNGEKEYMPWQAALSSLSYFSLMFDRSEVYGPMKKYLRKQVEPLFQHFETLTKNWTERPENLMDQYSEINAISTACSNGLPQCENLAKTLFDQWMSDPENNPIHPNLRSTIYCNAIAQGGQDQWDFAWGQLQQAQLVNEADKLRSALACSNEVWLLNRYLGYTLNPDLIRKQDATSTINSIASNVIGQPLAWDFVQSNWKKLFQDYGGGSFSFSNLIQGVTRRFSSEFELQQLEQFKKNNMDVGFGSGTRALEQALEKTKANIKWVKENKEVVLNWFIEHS

[4] = target: T1, 72 kDa type IV collagenase; assay: Inhibition of MMP2 in human SKOV3 cell suspension using succinylated gelatin as substrate preincubated for 10 mins before substrate addition measured after 30 mins by spectrophotometry; parameters: species or system SK-OV-3
In short: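 Enzyme source was SKOV-3 cells suspended in PBS, 1 × 10⁵/well, incubated with inhibitor in 50 mmol/L sodium borate pH 8.5 for 10 min at 37 °C. Succinylated gelatin added for 30 min at 37 °C, then 0.03% TNBS for 20 min; absorbance at 450 nm. IC₅₀ as mean with SD of three experiments.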

[5] = system: SK-OV-3; assay: Antiproliferative activity against human SKOV3 cells after 48 hrs by MTT assay; type: functional, cell-based; details: SK-OV-3, 48 h
In short: (§1)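 Cells kept in RPMI1640 with 10% FBS at 37 °C, 5% CO₂; seeded 10,000/well, grown 4 h, then exposed to graded compound concentrations for 48 h. 0.5% MTT added for 4 h, formazan dissolved in DMSO 15 min. IC₅₀ as mean with SD of triplicate experiments.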

[6] = system: A549; assay: Antiproliferative activity against human A549 cells after 48 hrs by MTT assay; type: functional, cell-based; details: A549, 48 h; in short: as §1
[7] = system: HL-60; assay: Antiproliferative activity against human HL60 cells after 48 hrs by MTT assay; type: functional, cell-based; details: HL-60, 48 h; in short: as §1

T1 sequence (P08253 whole entry): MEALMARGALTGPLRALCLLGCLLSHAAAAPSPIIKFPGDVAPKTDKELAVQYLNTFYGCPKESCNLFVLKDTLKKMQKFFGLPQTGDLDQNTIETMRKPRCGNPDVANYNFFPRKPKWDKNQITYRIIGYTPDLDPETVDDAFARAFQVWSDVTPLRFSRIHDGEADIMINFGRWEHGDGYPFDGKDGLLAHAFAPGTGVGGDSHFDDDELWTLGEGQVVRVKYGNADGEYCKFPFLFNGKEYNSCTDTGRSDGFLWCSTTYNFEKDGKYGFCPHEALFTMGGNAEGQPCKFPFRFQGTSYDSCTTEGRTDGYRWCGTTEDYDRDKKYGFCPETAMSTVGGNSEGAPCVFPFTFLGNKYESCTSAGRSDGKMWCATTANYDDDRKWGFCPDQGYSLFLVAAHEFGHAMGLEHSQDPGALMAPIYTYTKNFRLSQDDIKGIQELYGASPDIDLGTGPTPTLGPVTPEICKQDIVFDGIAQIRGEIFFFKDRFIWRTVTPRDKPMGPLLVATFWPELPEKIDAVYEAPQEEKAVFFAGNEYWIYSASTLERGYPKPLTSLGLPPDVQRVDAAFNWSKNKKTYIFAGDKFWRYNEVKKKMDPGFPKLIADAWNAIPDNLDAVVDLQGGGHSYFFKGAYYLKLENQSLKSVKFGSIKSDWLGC

COc1ccc(S(=O)(=O)N2C[C@@H](NC(=O)CNC(=O)[C@@H](N)C(C)C)C[C@H]2C(=O)NO)cc1.Cl
IC50 [1]: 2.71 µM | IC50 [2]: > 100 µM | IC50 [3]: 90.8 µM

Cc1ccc(S(=O)(=O)N2C[C@@H](NC(=O)CNC(=O)[C@@H](N)Cc3ccccc3)C[C@H]2C(=O)NO)cc1.Cl
IC50 [1]: 0.98 µM | IC50 [2]: > 100 µM | IC50 [3]: 88 µM

Cl.N[C@@H](Cc1ccccc1)C(=O)NCC(=O)N[C@H]1C[C@@H](C(=O)NO)N(S(=O)(=O)c2ccccc2)C1
IC50 [1]: 2.07 µM | IC50 [2]: > 100 µM | IC50 [3]: 94.5 µM

Cc1ccc(S(=O)(=O)N2C[C@@H](NC(=O)CNC(=O)[C@H](C)N)C[C@H]2C(=O)NO)cc1.Cl
IC50 [1]: 4.36 µM | IC50 [2]: > 100 µM | IC50 [3]: > 100 µM

CSCC[C@H](N)C(=O)NCC(=O)N[C@H]1C[C@@H](C(=O)NO)N(S(=O)(=O)c2ccc(C)cc2)C1.Cl
IC50 [1]: 1.03 µM | IC50 [2]: > 100 µM | IC50 [3]: > 100 µM

CSCC[C@H](N)C(=O)NCC(=O)N[C@H]1C[C@@H](C(=O)NO)N(S(=O)(=O)c2ccc(Cl)cc2)C1.Cl
IC50 [4]: 26.2 µM | IC50 [1]: 0.46 µM | IC50 [2]: > 100 µM | IC50 [5]: 322 µM | IC50 [6]: > 1000 µM | IC50 [7]: > 1000 µM | IC50 [3]: 95.3 µM

Cc1ccc(S(=O)(=O)N2C[C@@H](NC(=O)CNC(=O)[C@@H](N)C(C)C)C[C@H]2C(=O)NO)cc1.Cl
IC50 [1]: 2.95 µM | IC50 [2]: > 100 µM | IC50 [3]: 96.2 µM

COc1ccc(/C=C/C(=O)N2C[C@@H](NC(=O)c3cccnc3)C[C@H]2C(=O)NO)cc1OC
IC50 [4]: 43.7 µM | IC50 [1]: 0.95 µM | IC50 [2]: > 100 µM | IC50 [5]: 697 µM | IC50 [6]: > 1000 µM | IC50 [7]: > 1000 µM | IC50 [3]: > 100 µM

CC(C)C[C@H](NC(=O)[C@@H](O)[C@H](N)Cc1ccccc1)C(=O)O [UBENIMEX]
IC50 [1]: > 100 µM

C[C@H](N)C(=O)NCC(=O)N[C@H]1C[C@@H](C(=O)NO)N(S(=O)(=O)c2ccccc2)C1.Cl
IC50 [1]: 7.43 µM | IC50 [2]: > 100 µM | IC50 [3]: > 100 µM

CC[C@H](C)[C@H](N)C(=O)NCC(=O)N[C@H]1C[C@@H](C(=O)NO)N(S(=O)(=O)c2ccc(OC)cc2)C1.Cl
IC50 [1]: 1.94 µM | IC50 [2]: > 100 µM | IC50 [3]: 89.9 µM

CC(C)[C@H](N)C(=O)NCC(=O)N[C@H]1C[C@@H](C(=O)NO)N(S(=O)(=O)c2ccc(Cl)cc2)C1.Cl
IC50 [1]: 1.81 µM | IC50 [2]: > 100 µM | IC50 [3]: 79.6 µM

COc1ccc(S(=O)(=O)N2C[C@@H](NC(=O)CNC(=O)[C@@H](N)CCSC)C[C@H]2C(=O)NO)cc1.Cl
IC50 [4]: 35.9 µM | IC50 [1]: 0.76 µM | IC50 [2]: > 100 µM | IC50 [3]: > 100 µM

Cl.N[C@@H](Cc1ccccc1)C(=O)NCC(=O)N[C@H]1C[C@@H](C(=O)NO)N(S(=O)(=O)c2ccc(Cl)cc2)C1
IC50 [4]: 24.7 µM | IC50 [1]: 0.43 µM | IC50 [2]: > 100 µM | IC50 [5]: 285 µM | IC50 [6]: > 1000 µM | IC50 [7]: > 1000 µM | IC50 [3]: 89.9 µM

CC(C)[C@H](N)C(=O)NCC(=O)N[C@H]1C[C@@H](C(=O)NO)N(S(=O)(=O)c2ccccc2)C1.Cl
IC50 [1]: 5.76 µM | IC50 [2]: > 100 µM | IC50 [3]: > 100 µM

CC(C)C[C@H](N)C(=O)NCC(=O)N[C@H]1C[C@@H](C(=O)NO)N(S(=O)(=O)c2ccc(Cl)cc2)C1.Cl
IC50 [4]: 18.4 µM | IC50 [1]: 0.27 µM | IC50 [2]: > 100 µM | IC50 [5]: 196 µM | IC50 [6]: > 1000 µM | IC50 [7]: > 1000 µM | IC50 [3]: 72.3 µM

CC(C)C[C@H](N)C(=O)NCC(=O)N[C@H]1C[C@@H](C(=O)NO)N(S(=O)(=O)c2ccccc2)C1.Cl
IC50 [1]: 1.52 µM | IC50 [2]: > 100 µM | IC50 [3]: 82.3 µM

C[C@H](N)C(=O)NCC(=O)N[C@H]1C[C@@H](C(=O)NO)N(S(=O)(=O)c2ccc(Cl)cc2)C1.Cl
IC50 [1]: 3.36 µM | IC50 [2]: > 100 µM | IC50 [3]: > 100 µM

CC[C@H](C)[C@H](N)C(=O)NCC(=O)N[C@H]1C[C@@H](C(=O)NO)N(S(=O)(=O)c2ccc(C)cc2)C1.Cl
IC50 [1]: 2.05 µM | IC50 [2]: > 100 µM | IC50 [3]: 92.6 µM

COc1ccc(S(=O)(=O)N2C[C@@H](NC(=O)CNC(=O)[C@@H](N)CC(C)C)C[C@H]2C(=O)NO)cc1.Cl
IC50 [4]: 29.7 µM | IC50 [1]: 0.52 µM | IC50 [2]: > 100 µM | IC50 [3]: 83.6 µM

Cc1ccc(S(=O)(=O)N2C[C@@H](NC(=O)CNC(=O)[C@@H](N)CC(C)C)C[C@H]2C(=O)NO)cc1.Cl
IC50 [4]: 38.3 µM | IC50 [1]: 0.87 µM | IC50 [2]: > 100 µM | IC50 [3]: 75.8 µM

COc1ccc(S(=O)(=O)N2C[C@@H](NC(=O)CNC(=O)[C@H](C)N)C[C@H]2C(=O)NO)cc1.Cl
IC50 [1]: 4.19 µM | IC50 [2]: > 100 µM | IC50 [3]: > 100 µM

CSCC[C@H](N)C(=O)NCC(=O)N[C@H]1C[C@@H](C(=O)NO)N(S(=O)(=O)c2ccccc2)C1.Cl
IC50 [1]: 2.32 µM | IC50 [2]: > 100 µM | IC50 [3]: > 100 µM

CC[C@H](C)[C@H](N)C(=O)NCC(=O)N[C@H]1C[C@@H](C(=O)NO)N(S(=O)(=O)c2ccccc2)C1.Cl
IC50 [1]: 5.21 µM | IC50 [2]: > 100 µM | IC50 [3]: > 100 µM

COc1ccc(S(=O)(=O)N2C[C@@H](NC(=O)CNC(=O)[C@@H](N)Cc3ccccc3)C[C@H]2C(=O)NO)cc1.Cl
IC50 [4]: 31.5 µM | IC50 [1]: 0.72 µM | IC50 [2]: > 100 µM | IC50 [3]: 93.8 µM

CC[C@H](C)[C@H](N)C(=O)NCC(=O)N[C@H]1C[C@@H](C(=O)NO)N(S(=O)(=O)c2ccc(Cl)cc2)C1.Cl
IC50 [1]: 1.28 µM | IC50 [2]: > 100 µM | IC50 [3]: 86.4 µM
